# Experimental data from ChEMBL document CHEMBL1687883, “Dinoxin B, a withanolide from Datura inoxia leaves with specific cytotoxic activities” (J Nat Prod, 2011).
# Experiments:
# MCF7 = experiment: Cytotoxicity against human MCF7 cells after 48 hrs by CellTiterGlo luminescent assay; format: functional, cell-based; conditions: MCF7, 48 h
# Outline: (§1)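 Cells (5000-15 000 per well) were plated and left to adhere for 24 h in standard growth medium under ATCC-recommended conditions. The medium was then replaced and the compound added across varying doses, with DMSO in the final medium. Viability was read by ATP-dependent CellTiter-Glo luminescence, and IC50 values were derived from the dose series.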
# MDA-MB-468 = experiment: Cytotoxicity against human MDA-MB-468 cells after 48 hrs by CellTiterGlo luminescent assay; format: functional, cell-based; conditions: MDA-MB-468, 48 h; outline: as §1
# T47D = experiment: Cytotoxicity against human T47D cells after 48 hrs by CellTiterGlo luminescent assay; format: functional, cell-based; outline: as §1
# MDA-MB-453 = experiment: Cytotoxicity against human MDA-MB-453 cells after 48 hrs by CellTiterGlo luminescent assay; format: functional, cell-based; conditions: MDA-MB-453, 48 h; outline: as §1
# [1] = Cytotoxicity against rat IEC-6 cells after 48 hrs by CellTiterGlo luminescent assay; format: cell-based; conditions: IEC-6, 48 h; outline: as §1
# SK-MEL-2 = experiment: Cytotoxicity against human SK-MEL-2 cells after 48 hrs by CellTiterGlo luminescent assay; format: functional, cell-based; conditions: SK-MEL-2, 48 h; outline: as §1
# [2] = Cytotoxicity against human NHF177 cells after 48 hrs by CellTiterGlo luminescent assay; format: cell-based; conditions: NHF177, 48 h; outline: as §1
# MDA-MB-231 = experiment: Cytotoxicity against human MDA-MB-231 cells after 48 hrs by CellTiterGlo luminescent assay; format: functional, cell-based; conditions: MDA-MB-231, 48 h; outline: as §1
# RKO = experiment: Cytotoxicity against human RKO cells after 48 hrs by CellTiterGlo luminescent assay; format: functional, cell-based; outline: as §1
# HCT-116 = experiment: Cytotoxicity against human HCT116 cells after 48 hrs by CellTiterGlo luminescent assay; format: functional, cell-based; conditions: HCT-116, 48 h; outline: as §1
# [3] = Cytotoxicity against human Hs 578T cells after 48 hrs by CellTiterGlo luminescent assay; format: functional, cell-based; outline: as §1
# Huh-7 = experiment: Cytotoxicity against human HuH7 cells after 48 hrs by CellTiterGlo luminescent assay; format: functional, cell-based; conditions: Huh-7, 48 h; outline: as §1
# UACC-62 = experiment: Cytotoxicity against human UACC62 cells after 48 hrs by CellTiterGlo luminescent assay; format: functional, cell-based; conditions: UACC-62, 48 h; outline: as §1
# HUVEC = experiment: Cytotoxicity against human HUVEC cells after 48 hrs by CellTiterGlo luminescent assay; format: cell-based; outline: as §1
# SK-MEL-5 = experiment: Cytotoxicity against human SK-MEL-5 cells after 48 hrs by CellTiterGlo luminescent assay; format: functional, cell-based; conditions: SK-MEL-5, 48 h; outline: as §1
# A-427 = experiment: Cytotoxicity against human A427 cells after 48 hrs by CellTiterGlo luminescent assay; format: functional, cell-based; conditions: A-427, 48 h; outline: as §1
# [4] = Cytotoxicity against human Hep3B cells after 48 hrs by CellTiterGlo luminescent assay; format: functional, cell-based, Hep 3B2; outline: as §1
# SK-MEL-28 = experiment: Cytotoxicity against human SK-MEL-28 cells after 48 hrs by CellTiterGlo luminescent assay; format: functional, cell-based; conditions: SK-MEL-28, 48 h; outline: as §1
# HepG2 = experiment: Cytotoxicity against human HepG2 cells after 48 hrs by CellTiterGlo luminescent assay; format: functional, cell-based; conditions: HepG2, 48 h; outline: as §1
# COLO 205 = experiment: Cytotoxicity against human COLO205 cells after 48 hrs by CellTiterGlo luminescent assay; format: functional, cell-based; conditions: COLO 205, 48 h; outline: as §1
# A549 = experiment: Cytotoxicity against human A549 cells after 48 hrs by CellTiterGlo luminescent assay; format: functional, cell-based; conditions: A549, 48 h; outline: as §1
# SW48 = experiment: Cytotoxicity against human SW48 cells after 48 hrs by CellTiterGlo luminescent assay; format: functional, cell-based; conditions: SW48, 48 h; outline: as §1
# OVCAR-3 = experiment: Cytotoxicity against human OVCAR3 cells after 48 hrs by CellTiterGlo luminescent assay; format: functional, cell-based; conditions: OVCAR-3, 48 h; outline: as §1
structure (smiles),measurement,setting,value
CC1=C(CO)C(=O)O[C@@H]([C@@H](CO)[C@H]2CC[C@H]3[C@@H]4CC=C5CC=CC(=O)[C@]5(C)[C@H]4C[C@@H](O)[C@]23C)C1,IC50,MCF7,0.87 µM
same,IC50,MDA-MB-468,0.75 µM
same,IC50,T47D,0.99 µM
CC1=C(CO[C@@H]2O[C@H](CO)[C@@H](O)[C@H](O)[C@H]2O)C(=O)O[C@@H]([C@@H](CO)[C@H]2CC[C@H]3[C@@H]4CC=C5CC=CC(=O)[C@]5(C)[C@H]4C[C@@H](O)[C@]23C)C1 [DINOXIN B],IC50,MDA-MB-453,3 µM
same,IC50,[1],3.3 µM
same,IC50,SK-MEL-2,0.36 µM
same,IC50,[2],1.23 µM
same,IC50,MDA-MB-231,1 µM
same,IC50,RKO,0.36 µM
same,IC50,HCT-116,1 µM
same,IC50,[3],0.44 µM
same,IC50,Huh-7,1.5 µM
same,IC50,UACC-62,0.5 µM
same,IC50,HUVEC,0.74 µM
same,IC50,SK-MEL-5,1.4 µM
same,IC50,A-427,0.87 µM
same,IC50,[4],0.67 µM
same,IC50,MCF7,0.61 µM
same,IC50,SK-MEL-28,2.3 µM
same,IC50,HepG2,1.5 µM
same,IC50,COLO 205,2.2 µM
same,IC50,MDA-MB-468,0.58 µM
same,IC50,T47D,0.22 µM
same,IC50,A549,3.4 µM
same,IC50,SW48,0.58 µM
same,IC50,OVCAR-3,3.2 µM
